Data set [1] is described as follows: Solubility of the compound in assay buffer in presence of 5% DMSO. It counts as physicochemical.
Data set [2] deals with T1, Soluble guanylate cyclase alpha1/beta1 complex (Homo sapiens) (UniProt Q02153+Q02108). The data set is described as follows: Binding affinity to full-length human recombinant sGC subunit alpha-1/beta-1 at 100 uM after 30 seconds by SPR analysis. Format: protein-complex assay. In outline: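 Compounds at 100 μM in running buffer (10 mM HEPES pH 7.4, 150 mM NaCl, 3 mM EDTA, 0.05% P20, 1 mM DTT, 10 mM MgCl2, 5% DMSO), 25 °C. Injection and dissociation 30 s each, triplicate.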
For orientation: Surface plasmon resonance follows binding to a sensor surface in real time, without labels.

Data set [3] deals with T1, Soluble guanylate cyclase alpha1/beta1 complex (Homo sapiens). The data set is described as follows: Binding affinity to sGC subunit alpha-1/beta-1 catalytic domain (unknown origin) assessed as occupancy relative to control. Format: protein-complex assay. The gist of the method: (§1)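 Compounds at 100 μM in DMSO-containing running buffer, 25 °C. Injection and dissociation 30 s each, triplicate. Responses double-referenced, DMSO-corrected, control subtracted; occupancy is the fraction of immobilised sites bound, assuming 1:1 stoichiometry.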

The target is the same in data set [4]. Description: Activation of human recombinant sGC subunit alpha-1/beta-1 using GTP as substrate assessed as cGMP production measured per ng of protein at 100 uM treated prior to DEA/NO addition measured after 2 mins by radioimmunoassay in presence of Mg2+. Format: protein-complex assay.
Data set [5] has the same target. Description: Binding affinity to sGC subunit alpha-1/beta-1 catalytic domain (unknown origin) at 100 uM after 30 seconds by SPR analysis. Format: protein-complex assay. In outline:
as §1

Active and inactive are the calls of the source. The rule behind the calls is not given here.

`Nc1nc(-c2nn(Cc3ccccc3F)c3ncccc23)ncc1C1CC1`: the solubility result in data set [1] is “Insoluble”.
`Cc1oncc1Cn1nc(-c2nc(CN)no2)c2ccccc21`: the outcome in data set [2] was Active. In data set [3], the Occ is 34%. For the same compound, the Activity in data set [4] came out at 9.09 pmol.
In the case of `Cc1ccc(Cn2nc(-c3nc(CN)no3)c3ccccc32)cc1`, in data set [2], the outcome was Active. Besides, the Occ in data set [3] was found to be 90%. Also, the Activity in data set [4] turned out to be 14.3 pmol.
For the compound `NCc1noc(-c2c3ccccc3nn2Cc2ccc3c(c2)OCO3)n1`, the Occ in data set [3] is 96%. Further, the Activity in data set [4] was determined as 9.11 pmol.
Take `CC(=O)Nc1ccc(Cn2nc(-c3nc(CNC(=O)OC(C)(C)C)no3)c3ccccc32)cc1`: in data set [3], the Occ stood at 62%. Also, the Activity in data set [4] turned out to be 2.23 pmol.
On to `Cc1ccccc1Cn1nc(-c2nc(CN)no2)c2ccccc21`, for which the outcome in data set [2] was Active. The Occ in data set [3] stood at 101%. In addition, the Activity in data set [4] was found to be 3.22 pmol.
For the compound `COc1ccc(Cn2nc(-c3nc(CN)no3)c3ccccc32)cc1`, the result in data set [5] and in data set [2] was inactive. Also, the Occ in data set [3] is 21%. Further, the Activity in data set [4] amounted to 2.33 pmol.
For `CC(C)(C)OC(=O)NCc1noc(-c2nn(Cc3ccc4c(c3)OCO4)c3ccccc23)n1`, the outcome in data set [2] was Active. Further, the Occ in data set [3] worked out at 40%. Also, the Activity in data set [4] is 15.6 pmol.
On to `O=C(O)CCCCN(CCc1ccccc1OCc1ccc(CCc2ccccc2)cc1)Cc1ccc(C(=O)O)cc1`, for which, in data set [5], the result was inactive. Besides, in data set [2], the result was Active.
With `NCc1noc(-c2c3ccccc3nn2CCn2ccnc2)n1`, the Occ in data set [3] was 28%. Also, the Activity in data set [4] worked out at 2.72 pmol.
Consider `CC(=O)n1nc(-c2nc(CN)no2)c2ccccc21`, for which the Occ in data set [3] stood at 20%. The Activity in data set [4] turned out to be 4.05 pmol.
Turning to `NCc1noc(-c2c3ccccc3nn2Cc2cccc(Cl)c2)n1`, the Occ in data set [3] came out at 94%. The Activity in data set [4] stood at 2.08 pmol.

The values are drawn from ChEMBL document CHEMBL3112547, “Surface plasmon resonance using the catalytic domain of soluble guanylate cyclase allows the detection of enzyme activators” (Bioorg Med Chem Lett, 2014).
